As usually defined, the pEC50 is the negative decadic logarithm of the EC50, by convention in mol/L. The low end stands for a large EC50, the high end for a small EC50.

Each structure is given as a SMILES string. pEC50: −log10 of the molar value. The source made the active and inactive calls.

One series relates to FaDu. As to the kind of experiment: Cytotoxicity against human FADU cells after 96 hrs by SRB assay. Format: functional, cell-based. The method in brief: (§1)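 Sulforhodamine B colorimetric assay after 96 h of treatment. EC50 values in µM are averaged from three independent experiments, each run in triplicate, with a 95% confidence interval. The assay cut-off is 30 µM.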
Series [1] relates to A2780. As to the kind of experiment: Cytotoxicity against human A2780 cells after 96 hrs by SRB assay. Format: functional, cell-based. Conditions: A2780, 96 h. The method in brief: as §1
On the technique in general: In SRB staining, fixed cells bind dye roughly in proportion to their protein.

The subject of the next series is HT-29. The series is described as follows: Cytotoxicity against human HT-29 cells after 96 hrs by SRB assay. The class given is functional, cell-based. The settings on record: HT-29, 96 h. The essentials: as §1
In the next series the test system is MCF7. As to the kind of experiment: Cytotoxicity against human MCF7 cells after 96 hrs by SRB assay. Format: functional, cell-based. Conditions: MCF7, 96 h. The method in brief: as §1
For another series, the system named is NIH3T3. As to the kind of experiment: Cytotoxicity against mouse NIH/3T3 cells after 96 hrs by SRB assay. Format: cell-based. The settings on record: NIH3T3, 96 h. The essentials:
as §1

For a further series, the system named is SW-1736. As to the kind of experiment: Cytotoxicity against human SW1736 cells after 96 hrs by SRB assay. The class given is functional, cell-based. The settings on record: SW-1736, 96 h. The method in brief: as §1
Series [2] is described as follows: Drug uptake in nucleus of human A2780 cells at 200 nM after 24 hrs by rhodamine 123 staining based fluorescence microscopy. Conditions: a2780, 24 h, 0.2 µM. Format: ADME, subcellular. The method in brief:
(§2)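 A2780 ovarian carcinoma cells were incubated 24 h with 200 nM compound, then double-stained with rhodamine 123 (mitochondria, green) and Hoechst 33342 (nuclei). Fluorescence microscopy localized the compound's own red fluorescence by overlay with the rhodamine 123 and Hoechst channels. Bright-field images were also taken.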

The nature of series [3]: Drug uptake in mitochondria of human A2780 cells at 200 nM after 24 hrs by rhodamine 123 staining based fluorescence microscopy. Format: ADME. The settings on record: a2780, 24 h, 0.2 µM. The method in brief: as §2
In series [4] the test system is A2780. As to the kind of experiment: Induction of apoptosis in human A2780 cells assessed as crescent-shaped nuclei at 200 nM after 24 hrs by Hoechst 33342 staining based fluorescence microscopy. The class given is functional, cell-based.
For series [5], the system named is A2780. The series is described as follows: Induction of apoptosis in human A2780 cells assessed as incipient membrane blebbing at 200 nM after 24 hrs. Format: functional, cell-based.

Turning to `CCN(CC)c1ccc2c(-c3ccccc3C(=O)O[C@H]3CC[C@]4(C)[C@H]5CC=C6[C@@H]7[C@@H](C)[C@H](C)CC[C@]7(C(=O)OCc7ccccc7)CC[C@@]6(C)[C@]5(C)CC[C@H]4C3(C)C)c3ccc(=[N+](CC)CC)cc-3oc2c1`, the pEC50 in the series on FaDu was 4.80; in the series on A2780 [1], 5.00; in the series on HT-29, 4.94; in the series on MCF7, 4.86; with NIH3T3, 4.81; in the series on SW-1736, 4.90.
For `CCN(CC)c1ccc2c(-c3ccccc3C(=O)O[C@H]3CC[C@]4(C)[C@H]5C(=O)C=C6[C@@H]7C[C@@](C)(C(=O)OCc8ccccc8)CC[C@]7(C)CC[C@@]6(C)[C@]5(C)CC[C@H]4C3(C)C)c3ccc(=[N+](CC)CC)cc-3oc2c1`, the pEC50 in the series on FaDu is 5.81; with A2780 [1] it was 6.05; in the series on HT-29, 5.85; with MCF7, 5.83; in the series with NIH3T3 it was 5.89; in the series with SW-1736 it was 5.95.
In the case of `C=C(C)[C@@H]1CC[C@]2(C(=O)OC)CC[C@]3(C)[C@H](CC[C@@H]4[C@@]5(C)CC[C@H](OC(=O)c6ccccc6-c6c7ccc(=[N+](CC)CC)cc-7oc7cc(N(CC)CC)ccc67)C(C)(C)[C@@H]5CC[C@]43C)[C@H]12`, the pEC50 was 5.89 in the series with FaDu; 6.38 with A2780 [1]; 6.21 in the series on HT-29; 6.09 in the series with MCF7; 5.75 in the series with NIH3T3; 6.13 with SW-1736.
As for `CCN(CC)c1ccc2c(-c3ccccc3C(=O)O[C@H]3CC[C@]4(C)[C@H]5CC=C6[C@@H]7CC(C)(C)CC[C@]7(C(=O)OC)CC[C@@]6(C)[C@]5(C)CC[C@H]4C3(C)C)c3ccc(=[N+](CC)CC)cc-3oc2c1`, the pEC50 with FaDu is 5.70; in the series with A2780 [1], 5.94; with HT-29, 5.56; in the series with MCF7, 5.64; with NIH3T3, 5.58; with SW-1736 it was 5.75.
Consider `CCN(CC)c1ccc2c(-c3ccccc3C(=O)O[C@H]3CC[C@]4(C)[C@H]5C(=O)C=C6[C@@H]7C[C@@](C)(C(=O)OC)CC[C@]7(C)CC[C@@]6(C)[C@]5(C)CC[C@H]4C3(C)C)c3ccc(=[N+](CC)CC)cc-3oc2c1`, for which the pEC50 in the series on FaDu was 6.72; in the series with A2780 [1], 7.10; with HT-29 it was 6.82; in the series on MCF7, 6.74; in the series with NIH3T3, 6.70; with SW-1736, 6.82.
On to `C=C(C)[C@@H]1CC[C@]2(C(=O)OCc3ccccc3)CC[C@]3(C)[C@H](CC[C@@H]4[C@@]5(C)CC[C@H](OC(=O)c6ccccc6-c6c7ccc(=[N+](CC)CC)cc-7oc7cc(N(CC)CC)ccc67)C(C)(C)[C@@H]5CC[C@]43C)[C@H]12`, for which the pEC50 in the series with FaDu is 5.12; in the series on A2780 [1], 5.47; with HT-29, 5.27; in the series with MCF7 it was 5.30; with NIH3T3, 5.09; in the series with SW-1736 it was 5.19.
Take `CCN(CC)c1ccc2c(-c3ccccc3C(=O)O[C@H]3CC[C@]4(C)[C@H]5CC=C6[C@@H]7CC(C)(C)CC[C@]7(C(=O)NCc7ccccc7)CC[C@@]6(C)[C@]5(C)CC[C@H]4C3(C)C)c3ccc(=[N+](CC)CC)cc-3oc2c1`: the negative logarithm of the EC50 (pEC50) in the series on FaDu is 6.30; in the series with A2780 [1], 6.49; in the series on HT-29 it was 6.34; in the series on MCF7, 6.44; with NIH3T3 it was 6.40; in the series on SW-1736, 6.57.
On to `CCN(CC)c1ccc2c(-c3ccccc3C(=O)O[C@H]3CC[C@]4(C)[C@H]5C(=O)C=C6[C@@H]7C[C@@](C)(C(=O)NCc8ccccc8)CC[C@]7(C)CC[C@@]6(C)[C@]5(C)CC[C@H]4C3(C)C)c3ccc(=[N+](CC)CC)cc-3oc2c1.[Cl-]`, for which the negative-log EC50 (pEC50) is 7.22 in the series on FaDu; 7.70 in the series with A2780 [1]; 7.22 in the series with HT-29; 7.40 with MCF7; 7.10 in the series with NIH3T3; 7.40 with SW-1736. The Drug uptake result is on record as “Not Active” in series [2] and “Active” in series [3]. The result in the series with A2780 [4] and in the series on A2780 [5] was Active.
Regarding `CCN(CC)c1ccc2c(-c3ccccc3C(=O)O[C@H]3CC[C@]4(C)[C@H]5CC=C6[C@@H]7[C@@H](C)[C@H](C)CC[C@]7(C(=O)NCc7ccccc7)CC[C@@]6(C)[C@]5(C)CC[C@H]4C3(C)C)c3ccc(=[N+](CC)CC)cc-3oc2c1`, the pEC50 was 6.36 in the series with FaDu; 6.47 in the series with A2780 [1]; 6.35 in the series with HT-29; 6.52 in the series with MCF7; 6.43 in the series on NIH3T3; 6.62 in the series with SW-1736.
Turning to `C=C(C)[C@@H]1CC[C@]2(C(=O)NCc3ccccc3)CC[C@]3(C)[C@H](CC[C@@H]4[C@@]5(C)CC[C@H](OC(=O)c6ccccc6-c6c7ccc(=[N+](CC)CC)cc-7oc7cc(N(CC)CC)ccc67)C(C)(C)[C@@H]5CC[C@]43C)[C@H]12`, the pEC50 with FaDu is 6.27; in the series with A2780 [1] it was 6.51; in the series with HT-29, 6.28; in the series on MCF7, 6.33; with NIH3T3 it was 6.27; with SW-1736, 6.35.
Turning to `CCN(CC)c1ccc2c(-c3ccccc3C(=O)O[C@H]3CC[C@]4(C)[C@H]5CC=C6[C@@H]7CC(C)(C)CC[C@]7(C(=O)OCc7ccccc7)CC[C@@]6(C)[C@]5(C)CC[C@H]4C3(C)C)c3ccc(=[N+](CC)CC)cc-3oc2c1`, the pEC50 was 5.04 in the series with FaDu; 5.47 in the series with A2780 [1]; 5.05 in the series with HT-29; 5.03 with MCF7; 4.95 in the series with NIH3T3; 5.04 in the series on SW-1736.
On to `CCN(CC)c1ccc2c(-c3ccccc3C(=O)O[C@H]3CC[C@]4(C)[C@H]5CC=C6[C@@H]7[C@@H](C)[C@H](C)CC[C@]7(C(=O)OC)CC[C@@]6(C)[C@]5(C)CC[C@H]4C3(C)C)c3ccc(=[N+](CC)CC)cc-3oc2c1`, for which the pEC50 in the series on FaDu is 5.71; in the series on A2780 [1], 5.76; with HT-29 it was 5.73; with MCF7 it was 5.74; with NIH3T3 it was 5.74; in the series on SW-1736 it was 5.76.

Source of the values: ChEMBL document CHEMBL4152227, “Targeting mitochondria: Esters of rhodamine B with triterpenoids are mitocanic triggers of apoptosis” (Eur J Med Chem, 2018).
